Measurements as given in paper PMC3780362 (Nuclear medicine and biology, 2009).
Each block holds one compound with its values, some of them ahead of it.

Legend:
5-HT1B receptor [1] = molecular target: T1, 5-HT1B receptor (Macaca mulatta, UniProt F6SFA9); experiment: Binding selectivity PET study: blocking of [11C]P943 with GR127935; assay type: in vivo, Rhesus monkey
In short: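 About three hours later came a second scan with GR127935 2 mg/kg i.v. bolus given before the tracer. Dose was 5.4 ± 0.7 mCi at 6.3 ± 0.9 mCi/nmol. BPND = ROI/cerebellum ratio from 70-100 min, minus 1, in control and blocked scans.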

5-HT1B = 5-HT1B (Homo sapiens, UniProt P28222); experiment: NIMH Psychoactive Drug Screening Program binding; conditions: based on the in vitro data
human 5-HT1B receptor = conditions: selectivity; cited from earlier work
5-HT1B receptor [2] = molecular target: T1, 5-HT1B receptor; experiment: Baseline brain PET imaging with [11C]P943; assay type: in vivo, Rhesus monkey
In short: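 Rhesus monkeys (5-8 kg) were fasted overnight, given ketamine 10 mg/kg i.m. and glycopyrrolate, then kept on ~2% isoflurane and scanned on HRRT PET after a transmission scan. Tracer dose was 5-7 mCi. Bolus scan: one animal, 120 min list-mode acquisition. Bolus plus infusion scans: Kbol 150 min, four animals. BPND = mean ROI/cerebellum concentration over 70-100 min, minus 1.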

5-HT1B receptor [3] = molecular target: T1, 5-HT1B receptor; experiment: Binding saturability PET study; assay type: in vivo, Rhesus monkey; conditions: high SA
In short: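 Self-block design: 2 anesthetized rhesus monkeys, each scanned on two days at high, medium and low specific activity by adding unlabeled test compound (12 scans). Dosing was 2 min i.v. bolus plus 118 min constant infusion, Kbol 150 min for high-SA scans. Net high SA at injection was 111.7 MBq/nmol. BPND = ROI/cerebellum equilibrium ratio over 70-100 min, minus 1.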

[4] = Mean of two monkeys, GR127935 2 mg/kg i.v.
[5] = Monkey#1, GR127935 2 mg/kg i.v.
[6] = Monkey#2, GR127935 2 mg/kg i.v.

T1 sequence (F6SFA9 1-390): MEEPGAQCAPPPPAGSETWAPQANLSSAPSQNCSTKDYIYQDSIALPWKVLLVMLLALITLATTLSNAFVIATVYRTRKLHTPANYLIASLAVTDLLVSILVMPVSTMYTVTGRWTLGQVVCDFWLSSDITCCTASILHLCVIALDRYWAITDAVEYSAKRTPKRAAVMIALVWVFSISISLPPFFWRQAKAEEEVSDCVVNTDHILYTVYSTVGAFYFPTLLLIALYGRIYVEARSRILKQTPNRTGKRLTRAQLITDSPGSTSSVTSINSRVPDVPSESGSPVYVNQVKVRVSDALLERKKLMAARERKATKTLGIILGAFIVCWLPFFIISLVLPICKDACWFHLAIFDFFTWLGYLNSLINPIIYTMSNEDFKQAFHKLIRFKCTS
Sequence of 5-HT1B (P28222 whole entry, species assumed): as the sequence (F6SFA9 1-390) above, with A20V, T35A, A45S, V105I, D198E, R301K, L337M counted along it

%Reduction in BPND Caudate (5-HT1B receptor [1]; [4]): 62% | %Reduction in BPND Cingulate (5-HT1B receptor [1]; [4]): 64% | %Reduction in BPND Frontal (5-HT1B receptor [1]; [4]): 91% | %Reduction in BPND Globus Pallidus (5-HT1B receptor [1]; [4]): 73% | %Reduction in BPND Insula (5-HT1B receptor [1]; [4]): 53% | %Reduction in BPND Occipital (5-HT1B receptor [1]; [4]): 95% | %Reduction in BPND Putamen (5-HT1B receptor [1]; [4]): 40% | %Reduction in BPND Thalamus (5-HT1B receptor [1]; [4]): 75% | %Reduction in BPND Caudate (5-HT1B receptor [1]; [5]): 78% | %Reduction in BPND Cingulate (5-HT1B receptor [1]; [5]): 66% | %Reduction in BPND Frontal (5-HT1B receptor [1]; [5]): 84% | %Reduction in BPND Globus Pallidus (5-HT1B receptor [1]; [5]): 80% | %Reduction in BPND Insula (5-HT1B receptor [1]; [5]): 61% | %Reduction in BPND Occipital (5-HT1B receptor [1]; [5]): 96% | %Reduction in BPND Putamen (5-HT1B receptor [1]; [5]): 47% | %Reduction in BPND Thalamus (5-HT1B receptor [1]; [5]): 76% | %Reduction in BPND Caudate (5-HT1B receptor [1]; [6]): 45% | %Reduction in BPND Cingulate (5-HT1B receptor [1]; [6]): 61% | %Reduction in BPND Frontal (5-HT1B receptor [1]; [6]): 98% | %Reduction in BPND Globus Pallidus (5-HT1B receptor [1]; [6]): 66% | %Reduction in BPND Insula (5-HT1B receptor [1]; [6]): 45% | %Reduction in BPND Occipital (5-HT1B receptor [1]; [6]): 94% | %Reduction in BPND Putamen (5-HT1B receptor [1]; [6]): 33% | %Reduction in BPND Thalamus (5-HT1B receptor [1]; [6]): 74% | BPND frontal cortex after blockade (5-HT1B receptor [1]; after GR127935 2 mg/kg i.v.): 0.06 | BPND occipital after blockade (5-HT1B receptor [1]; after GR127935 2 mg/kg i.v.): 0.03
SMILES: COc1ccc(NC(=O)c2ccc(-c3ccc(-c4noc(C)n4)cc3C)cc2)cc1N1CCN(C)CC1 [GR127935]

affinity for 5HT1B higher than for 5-HT1A receptors (5-HT1B): 50-100 times
SMILES: COC(C)(C)c1ccc(N2CC[C@@H](Cc3ccccc3N3CCN(C)CC3)C2=O)cc1 [P943, R-1-[4-(2-methoxy-isopropyl)-phenyl]-3-[2-(4-methyl-piperazin-1-yl)benzyl]-pyrrolidin-2-one]
affinity for other 5-HT and non-5-HT receptors lower than for 5-HT1B (human 5-HT1B receptor): at least 100 fold

time of peak uptake in most brain regions (5-HT1B receptor [2]; 2 hr baseline scan, bolus injection): 10 to 30 min | time at which equilibrium was reached in the brain (5-HT1B receptor [2]; bolus plus infusion): ~70 min | BPND frontal cortex, control scan (5-HT1B receptor [1]; before blockade, paired study): 0.49 | BPND occipital, control scan (5-HT1B receptor [1]; before blockade, paired study): 0.71 | BPND at high specific activity, globus pallidus (5-HT1B receptor [3]): 0.57 | BPND at high specific activity, occipital cortex (5-HT1B receptor [3]; highest value): 0.80
SMILES: COC(C)(C)c1ccc(N2CC[C@@H](Cc3ccccc3N3CCN(C)CC3)C2=O)cc1 [[^11C]P943, (R)-1-(4-(2-methoxypropan-2-yl)phenyl)-3-(2-(4-methylpiperazin-1-yl)benzyl)pyrrolidin-2-one]
